Assay results from different studies.
Each line is one published result; the experiments were not run side by side.

SMILES | target or system | effect on | technique | strain | time | measurement | value
Cc1cc(C)c(C(N)=O)c(SCC(=O)c2ccc(Cl)cc2Cl)n1 | Trypanosoma brucei | parasite growth | resazurin | RHODESIENSE |  | EC50 | > 64 µM
N=C(N)c1ccc(OCCCCCOc2ccc(C(=N)N)cc2)cc1 | Trypanosoma brucei | parasite growth | resazurin |  | 72 h | EC50 | 0.005 µM
Cc1[nH]c(C(=O)Nc2ccc(C(=O)NCC(=O)O)cc2N2CC[C@@H](NC(=O)OC(C)(C)C)C2)c(Cl)c1Cl | Enterococcus faecium | microbial growth | broth dilution | ATCC35667 |  | MIC | > 32 µg/mL
O=C(O)c1ccc2c(c1)nc(Nc1cccc(Cl)c1)c1ccncc12 | SK-MES-1 | cell growth or viability | crystal violet |  | 48 h | IC50 | 4.6 µM
Cc1ccc(Cn2cc(C(=O)NN)c(=O)c3cc(Oc4ccccc4)ccc32)cc1 | Trypanosoma brucei | parasite growth |  | RHODESIENSE |  | EC50 | 0.5 µM
C=CC(=O)NC1CCN(c2ncc3ncnc(Nc4ccc(Oc5ccc6c(c5)ncn6C)c(C)c4)c3n2)CC1 | DoTc2-4510 | cell growth or viability |  |  |  | EC50 | 5.24 µM
Nc1ccc(/C=C/C(=O)N2CCc3c(oc4c(-c5ccc(F)cc5)cc(-c5ccc(C(=O)N6C[C@@H]7[C@H](C6)C7(F)F)nn5)cc34)C2)cn1 | CFPAC-1 | cell growth or viability | CCK-8 |  | 72 h | IC50 | > 20 µM
Cc1[nH]c(C(=O)Nc2ccc(C(=O)NCc3n[nH]c(=O)o3)cc2N2CCNCC2)c(Cl)c1Cl.Cl | Enterococcus faecium | microbial growth | broth dilution | ATCC35667 |  | MIC | > 32 µg/mL
Nc1ccc(/C=C/C(=O)NCc2cc3cc(-c4ccc(C(=O)N5CCC(F)(F)CC5)cc4)cc(-c4ccc(F)cc4)c3o2)cn1 | CFPAC-1 | cell growth or viability | CCK-8 |  | 72 h | IC50 | > 20 µM
COc1ccc(C(=O)CSc2[nH]c(=O)cc(C(F)(F)F)c2C#N)cc1 | Trypanosoma brucei | parasite growth | resazurin |  |  | EC50 | 30.8 µM
Cl.N[C@@H]1CCN(c2cc(C(=O)NCC(=O)O)ccc2NC(=O)c2cc(Br)c(Br)[nH]2)C1 | Enterococcus faecium | microbial growth | broth dilution | ATCC35667 |  | MIC | > 32 µg/mL
Cc1cc(C)c(C#N)c(SCC(=O)c2ccccn2)n1 | Trypanosoma brucei | parasite growth | resazurin |  |  | EC50 | > 64 µM
Cc1[nH]c(C(=O)Nc2ccc(C(=O)NCC(=O)O)cc2N2CC[C@H](N)C2)c(Cl)c1Cl.Cl | Enterococcus faecium | microbial growth | broth dilution | ATCC35667 |  | MIC | > 32 µg/mL
Cc1cc(C)c(C#N)c(SCC(=O)c2cccc(N)c2)n1 | Trypanosoma brucei | parasite growth | resazurin |  |  | EC50 | > 64 µM
Cc1[nH]c(C(=O)Nc2ccc(C(=O)NCC(=O)O)cc2N2CCNCC2)c(Cl)c1Cl.Cl | Enterococcus faecium | microbial growth | broth dilution | ATCC35667 |  | MIC | > 32 µg/mL
